Laboratory results published in ChEMBL document CHEMBL1133628, “Nonnucleoside human cytomegalovirus inhibitors: synthesis and antiviral evaluation of (chlorophenylmethyl)benzothiadiazine dioxide derivatives” (J Med Chem, 2000).

Legend:
HEL [1] = test: In vitro alteration in cell morphology in HEL cells.; type: functional; details: Homo sapiens
In short: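 Normal HEL cells exposed to compounds and examined microscopically; minimum cytotoxic concentration is the lowest giving a detectable change in cell morphology. Duplicate assays.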

Human alphaherpesvirus 3 [2] = test: In vitro inhibition of Thymidine Kinase-Varicella-Zoster Virus(OKA) plaque formation.; type: functional, organism-based; details: Human alphaherpesvirus 3, oka
In short: (§1)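 Confluent HEL fibroblasts infected with VZV at 20 PFU; after a 2-h adsorption, residual virus removed and cells incubated in MEM with 2% FCS containing serial 5-fold compound dilutions, in duplicate. Fixed with ethanol after 5 days at 37 °C, 5% CO2, then Giemsa-stained; plaques counted microscopically. IC50 read graphically from plaque number (% of control); mean of two independent experiments.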

Human betaherpesvirus 5 [3] = test: In vitro inhibition of HCMV (AD-169) plaque formation.; type: functional, organism-based
In short: (§2)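 Confluent HEL fibroblasts infected with HCMV at 100 PFU of cell-free virus; after a 2-h adsorption, residual virus removed and cells incubated in MEM with 2% FCS containing serial 5-fold compound dilutions, in duplicate. Fixed with ethanol after 7 days at 37 °C, 5% CO2, then Giemsa-stained; cytopathic effect scored microscopically. IC50 read graphically from % cytopathicity; mean of two experiments.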

[4] = tested on: Human immunodeficiency virus 1; test: In vitro inhibition of HIV-1(IIIB) cytopathicity in CEM cells.; type: functional, organism-based; details: Human immunodeficiency virus 1, CCRF-CEM
In short: (§3)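 CEM cells at 4×10^5 cells/mL infected with HIV-1 IIIB or HIV-2 ROD (stocks from MT-4 supernatants) at ~100 CCID50/mL, then immediately mixed with compound dilutions. Giant cell formation scored microscopically after 4 days; EC50 is the concentration inhibiting it by 50%. Triplicate assays.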

HEL [5] = test: Inhibition of cell growth in HEL cells.; type: functional; details: Homo sapiens
In short: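 HEL fibroblasts seeded at 5×10^3 cells/well and left to proliferate 24 h, then given compound dilutions in duplicate. Incubated 3 days at 37 °C, 5% CO2; cells counted with a Coulter counter. CC50 is the concentration reducing cell growth by 50%.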

Human betaherpesvirus 5 [6] = test: In vitro inhibition of HCMV (Davis) plaque formation.; type: functional, organism-based; in short: as §2
[7] = tested on: Human immunodeficiency virus 2; test: In vitro inhibition of HIV-2(ROD) cytopathicity in CEM cells.; type: functional, organism-based; details: Human immunodeficiency virus 2, CCRF-CEM; in short: as §3
Human alphaherpesvirus 3 [8] = test: In vitro inhibition of Thymidine Kinase deficient Varicella Zoster Virus (YS/R) plaque formation.; type: functional, organism-based; in short: as §1
Human alphaherpesvirus 3 [9] = test: In vitro inhibition of Thymidine Kinase deficient Varicella Zoster Virus (07/1) plaque formation.; type: functional, organism-based; in short: as §1
CCRF-CEM = test: In vitro inhibition of CEM cell proliferation.; type: functional; details: Homo sapiens
In short: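 CEM cell proliferation measured alongside the HIV assays; CC50 is the concentration reducing CEM cell proliferation by 50%.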

Human alphaherpesvirus 3 [10] = test: In vitro inhibition of Thymidine Kinase-Varicella Zoster Virus(YS) plaque formation.; type: functional, organism-based; in short: as §1
[11] = concentration required to reduce virus Human Cytomegalovirus (Davis)plaque formation by 50%; type: functional
In short: (§4)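 Confluent HEL fibroblasts were infected with 100 PFU cell-free HCMV, and residual virus was removed after 2 h. Cells were kept in MEM with 2% FCS and compound dilutions spaced 5-fold, in duplicate, for 7 days at 37 °C in 5% CO2. They were ethanol-fixed and Giemsa-stained, and cytopathic effect was scored microscopically. IC50 was interpolated from plots as the mean of two experiments.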

[12] = concentration required to reduce CEM cell proliferation by 50%; details: Homo sapiens
[13] = concentration required to reduce virus HCMV (AD-169)plaque formation by 50%; type: functional, Homo sapiens; in short: as §4
Human betaherpesvirus 5 [14] = test: concentration required to reduce virus HCMV (B)plaque formation by 50%; type: functional, organism-based
In short: (§5)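 Wild-type HCMV clinical isolates from patients (congenital infection, mononucleosis, AIDS, bone marrow transplant) tested in confluent HEL fibroblasts. IC50 taken as the concentration reducing virus plaque formation by 50%; assays in duplicate.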

Human betaherpesvirus 5 [15] = test: concentration required to reduce virus HCMV (E)plaque formation by 50%; type: functional, organism-based; in short: as §5
Human betaherpesvirus 5 [16] = test: concentration required to reduce virus HCMV (C)plaque formation by 50%; type: functional, organism-based; in short: as §5
Human betaherpesvirus 5 [17] = test: concentration required to reduce virus HCMV (A)plaque formation by 50%; type: functional, organism-based; in short: as §5
Human betaherpesvirus 5 [18] = test: concentration required to reduce virus HCMV (F)plaque formation by 50%; type: functional, organism-based; in short: as §5
Human betaherpesvirus 5 [19] = test: concentration required to reduce virus HCMV (G)plaque formation by 50%; type: functional, organism-based; in short: as §5
Human betaherpesvirus 5 [20] = test: concentration required to reduce virus HCMV (D)plaque formation by 50%; type: functional, organism-based; in short: as §5

Row | Compound | MCC (HEL [1]) [µM] | IC50 (Human alphaherpesvirus 3 [2]) [µM] | IC50 (Human betaherpesvirus 5 [3]) [µM] | EC50 [4] [µM] | CC50 (HEL [5]) [µM] | IC50 (Human betaherpesvirus 5 [6]) [µM] | EC50 [7] [µM] | IC50 (Human alphaherpesvirus 3 [8]) [µM] | IC50 (Human alphaherpesvirus 3 [9]) [µM] | CC50 (CCRF-CEM) [µM] | IC50 (Human alphaherpesvirus 3 [10]) [µM] | other results
1 | O=C(OCOCN1c2ccccc2C(=O)N(Cc2ccccc2)S1(=O)=O)c1ccccc1 | 110 | > 44 | 29 | > 40 | 37 | > 44 | > 40 | 26 | > 44 | 100 | > 44 | –
2 | C#CCOCN1c2ccccc2C(=O)N(Cc2ccccc2)S1(=O)=O | 140 | – | – | > 8 | > 140 | – | > 8 | 36 | – | 23 | – | –
3 | O=C1c2ccccc2N(Cc2ccc(Cl)cc2)S(=O)(=O)N1Cc1ccc(Cl)cc1 | > 50 | 3.6 | 3.2 | > 10 | > 200 | 3.2 | 7.5 | 2.4 | 11 | 35.8 | 3.8 | –
4 | O=S1(=O)N=C(OCc2ccccc2)c2ccccc2N1Cc1ccccc1 | 200 | > 50 | 7 | > 10 | > 200 | 7 | > 10 | 20 | > 50 | 22.2 | > 50 | –
5 | O=C1c2ccccc2N(COCc2ccccc2)S(=O)(=O)N1COCc1ccccc1 | 200 | 14 | 12 | 25 | 130 | 12 | 25 | 10 | > 50 | 27.7 | > 50 | –
6 | O=C1c2ccccc2N(Cc2ccccc2)S(=O)(=O)N1Cc1ccccc1 | > 50 | 7.4 | 10 | 25 | > 200 | 10 | ≥ 50 | 6 | 23 | 108 | 36 | –
7 | O=C1c2ccccc2N(Cc2ccccc2Cl)S(=O)(=O)N1Cc1ccccc1Cl | > 20 | > 50 | > 50 | 15 | > 200 | 50 | > 10 | 5 | > 50 | 40.4 | > 50 | –
8 | O=S1(=O)N=C(OCc2ccc(Cl)cc2)c2ccccc2N1Cc1ccc(Cl)cc1 | – | – | – | – | – | – | – | – | – | – | – | EC50 [11]: > 50 µM; CC50 [12]: > 250 µM; EC50 [13]: > 50 µM
9 | Nc1nc2c(ncn2COCCO)c(=O)[nH]1 [ACYCLOVIR] | > 150 | 4.53 | – | – | > 400 | – | – | 63 | 41 | – | 4.09 | –
10 | Nc1nc2c(ncn2COC(CO)CO)c(=O)[nH]1 [GANCICLOVIR] | > 150 | – | 3.7 | – | 394 | – | – | – | – | – | – | IC50 (Human betaherpesvirus 5 [14]): 6.2 µM; IC50 (Human betaherpesvirus 5 [15]): 4.1 µM; IC50 (Human betaherpesvirus 5 [16]): 6.2 µM; IC50 (Human betaherpesvirus 5 [17]): 6.2 µM; IC50 (Human betaherpesvirus 5 [18]): 6.2 µM; IC50 (Human betaherpesvirus 5 [19]): 8.2 µM; IC50 (Human betaherpesvirus 5 [20]): 4.1 µM
11 | O=C1c2ccccc2N(Cc2ccccc2)S(=O)(=O)N1Cc1ccccc1Cl | 200 | > 50 | > 50 | > 250 | > 200 | > 50 | > 250 | > 50 | > 50 | > 250 | > 20 | –
